ABHD5-PLIN5 inh = ABHD5-PLIN5 interaction inhibitors, primary screen, cell lysate, split luciferase complementation, luminescence. Perilipin-5 (Homo sapiens) + 1-acylglycerol-3-phosphate O-acyltransferase ABHD5 (Homo …. Split G. princeps luciferase complementation, 4 h. inhibition, % at 4 µM. hit rate 0.78% among 360,000. AID 602281, 2012;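 active = inhibition above the mean inhibition across every tested compound plus 3 SD, cut at about 22% in these data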
Target sequence (Q00G26 whole entry, looked up): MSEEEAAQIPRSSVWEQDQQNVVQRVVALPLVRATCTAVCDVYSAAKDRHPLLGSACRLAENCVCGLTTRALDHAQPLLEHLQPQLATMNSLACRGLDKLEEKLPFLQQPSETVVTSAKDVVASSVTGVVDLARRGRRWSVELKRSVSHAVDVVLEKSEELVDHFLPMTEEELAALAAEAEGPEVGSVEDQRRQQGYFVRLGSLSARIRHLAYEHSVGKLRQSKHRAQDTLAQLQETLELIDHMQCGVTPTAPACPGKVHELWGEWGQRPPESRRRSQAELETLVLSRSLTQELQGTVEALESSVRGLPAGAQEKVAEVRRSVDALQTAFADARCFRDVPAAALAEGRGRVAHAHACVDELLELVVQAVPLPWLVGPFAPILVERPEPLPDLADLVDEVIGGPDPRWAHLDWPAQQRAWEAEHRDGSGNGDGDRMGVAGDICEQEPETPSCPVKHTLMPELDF
Target sequence (Q8WTS1 whole entry, looked up): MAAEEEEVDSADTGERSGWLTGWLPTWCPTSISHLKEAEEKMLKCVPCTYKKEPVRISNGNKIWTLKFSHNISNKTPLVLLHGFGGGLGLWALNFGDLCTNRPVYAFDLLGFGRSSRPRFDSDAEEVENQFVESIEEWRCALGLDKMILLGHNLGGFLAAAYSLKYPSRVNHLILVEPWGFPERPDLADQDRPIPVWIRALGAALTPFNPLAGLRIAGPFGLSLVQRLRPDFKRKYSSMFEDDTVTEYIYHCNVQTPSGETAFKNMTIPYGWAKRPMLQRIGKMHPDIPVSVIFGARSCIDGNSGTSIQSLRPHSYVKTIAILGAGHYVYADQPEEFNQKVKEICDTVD
PfG6PD inh = PfG6PD enzyme inhibitors, primary screen, biochemical, fluorescence intensity, uHTS; glucose-6-phosphate dehydrogenase-6-phosphogluconolactonase (Plasmodium falciparum 3D7); PfGluPho enzyme, NADPH resazurin-diaphorase fluorescence; inhibition, % at 20 µM; hit rate 0.78% among 350,000;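 active = inhibition reaching at least a set limit at 20 µM in the primary screen, cut at about 59% in these data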
Beta2AR agonist = beta2AR agonists driving receptor internalization, primary screen, cell-based, FAP fluorogen, flow cytometry. Am2.2-beta2AR cells. response, % (concentration not given with the values). hit rate 0.43% among 340,000. AID 504454, 2011;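 active = response above a set limit, near 3 SD of response in nonfluorescent compounds, cut at about 42% in these data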
MC4R barr agon = MC4R agonists recruiting beta-arrestin, primary screen, cell-based, luminescence, agonist arm of biased-ligand search; Melanocortin receptor 4 (Homo sapiens), P32245; activation, % at 8.9 µM; hit rate 0.98% among 360,000; U2OS MC4R beta-arrestin complementation; percent of melanotan II response, DMSO zero;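 active = activation above a per-plate cutoff, the mean activation of sample wells on that plate plus 3 SD, cut at about 8% in these data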
MC4R antagonist = MC4R antagonists of cAMP signaling, primary screen, cell-based, TR-FRET, antagonist arm of biased-ligand search; inhibition, % at 6.5 µM; hit rate 0.48% among 360,000; AID 540295, 2011; MC4R-expressing cells, MTII-stimulated cAMP, LANCE TR-FRET; Melanocortin receptor 4 (Homo sapiens), P32245;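 active = inhibition above its plate's cutoff, the mean of tested wells on that plate plus 3 SD, cut at about 29% in these data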
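Assay system: human MC4R-expressing U2OS cells; reagent: Melanotan II stimulation of cells; dosing: 6.5 µM single dose; timing: compound 30 min, challenge 1 h, detection 1 h; signal: TR-FRET cAMP assay; replicates: one well per compound, no replicates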
PfGluPho conf = PfG6PD inhibitors, hit retest, confirmation, biochemical, fluorescence intensity, single concentration | shares compounds with PfG6PD inh | recombinant PfGluPho, NADPH-diaphorase-resazurin fluorescence | hit rate 34% among 2,400 | inhibition, % at 20 µM;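 active = inhibition of at least 50% at 20 µM in any single replicate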
Diaph ctr 10uM = diaphorase inhibitors and chemical oxidizers, confirmation, counter-screen for P. falciparum G6PD inhibitor project, biochemical, fluorescence intensity, 10 µM NADPH | shares compounds with PfG6PD inh | hit rate 39% among 820 | diaphorase-coupled resazurin reduction, NADPH 10 uM | inhibition, % at 20 µM;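 active = average inhibition reaching 50% or more with the compound at 20 µM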;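 also: resorufin red fluorescence formed as diaphorase reduces resazurin using NADPH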
Diaphorase 30uM = diaphorase inhibitors and chemical oxidizers, confirmation, counter-screen for P. falciparum G6PD inhibitor project, biochemical, fluorescence intensity, 30 µM NADPH | inhibition, % at 20 µM | shares compounds with PfG6PD inh | hit rate 29% among 820 | Diaphorase/resazurin coupled assay, resorufin fluorescence;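 active = inhibition averaging 50% or more, tested at 20 µM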
Of the large screens only hits and unclear results are named; the others gave an inactive call (follow-up assays come after a bar, where shown). Shown are actives, neighbours in structure and some others; about 3% of the full set was active somewhere.

Cc1ccccc1NC(=O)Cc1nc(COC(=O)CCNS(=O)(=O)c2ccccc2)cs1	none
Cc1cc(O)c(C(C)C)cc1N=Cc1ccccc1[N+](=O)[O-]	PfG6PD inh 101 | PfGluPho conf 65 | Diaph ctr 10uM inactive | Diaphorase 30uM inactive
CN1c2cccc3cccc(c23)N(C)C1(C)C	PfG6PD inh 70.8 | PfGluPho conf inactive
COc1ccc(/C=C(\C#N)C(=O)Nc2cc(S(=O)(=O)N3CCOCC3)ccc2N2CCCC2)cc1	PfG6PD inh 64 | PfGluPho conf inactive
CC1=C/C(=N\OS(=O)(=O)c2ccccc2)C(C(C)C)=CC1=O	PfG6PD inh 98, MC4R barr agon 31, MC4R antagonist 45 | PfGluPho conf 96 | Diaph ctr 10uM 76 | Diaphorase 30uM 63
O=[N+]([O-])c1ccc2c(c1)-c1ccccc1C2O (centres undefined)	PfG6PD inh 114 (no result: Beta2AR agonist) | PfGluPho conf 97 | Diaph ctr 10uM inactive | Diaphorase 30uM inactive
Oc1ccc(NCc2cccc(OCc3ccccc3)c2)cc1	PfG6PD inh 59 | PfGluPho conf inactive
O=C(Nc1cccc(C(=O)O)c1)Nc1ccc2c(c1)OCO2	none
O=C(NCc1cccnc1)c1csc2c1CCCC2	none
CC(C)N1CCN(S(=O)(=O)c2ccccc2)c2ccccc21	PfG6PD inh 95 | PfGluPho conf inactive
COCCNc1c(-c2ccc(OC)cc2)nc2ccc(Cl)cn12	PfG6PD inh 65 | PfGluPho conf inactive
O=[N+]([O-])c1ccc(Oc2cccc3cccnc23)c([N+](=O)[O-])c1	PfG6PD inh 119.4 | PfGluPho conf 95.2 | Diaph ctr 10uM 85.5 | Diaphorase 30uM 74.8
COc1cccc2c3cccc(OC)c3c3[nH]cnc3c12	PfG6PD inh 68 | PfGluPho conf inactive
O=C(CSc1nc2cc([N+](=O)[O-])ccc2n1-c1ccccc1)NCc1ccc2c(c1)OCO2	PfG6PD inh 68 | PfGluPho conf inactive
COc1ccc(CNC(=O)c2sc(=S)n(-c3ccc(OC)cc3)c2N)cc1	PfG6PD inh 63.2 | PfGluPho conf inactive
CC(=O)NC(c1ccccc1)c1nc(-c2cccnc2)cs1 (centres undefined)	none (no result: PfG6PD inh, Beta2AR agonist)
COc1cccc(/C=N/NC(=O)CSc2cccc3cccnc23)c1	PfG6PD inh 69 | PfGluPho conf 54 | Diaph ctr 10uM 64 | Diaphorase 30uM inactive
Cc1cc(Br)cnc1NC(=S)Nc1ccc(F)cc1F	none
Cc1csc(NC(=O)c2cc3c(s2)CCCC3)n1	PfG6PD inh 61.9 | PfGluPho conf inactive
CS(=O)(=O)N(CC(=O)NCCSCc1cccc(Cl)c1)c1ccc2c(c1)OCO2	none
CN1CCc2c(sc3nc(SCC(N)=O)n(-c4ccccc4)c(=O)c23)C1	none
CCN(C(=O)CSc1nc(C)nc2sc(C)c(C)c12)c1ccc(F)cc1	none
Cc1c(Cc2ccccc2)sc(/N=C/c2ccc3ccccc3c2)c1C(N)=O	none
CN1C(=O)[C@H]2[C@@H](/C=C/c3ccccc3)N3C(=O)CN(Cc4ccc(-c5ccccc5)cc4)C(=O)[C@@]3(Cc3ccccc3)[C@H]2C1=O	none
Cc1ccc(-c2nn(C)c(=O)c3ccccc23)cc1CNC(=O)/C=C/c1ccccc1	PfG6PD inh 77 | PfGluPho conf 76 | Diaph ctr 10uM 59 | Diaphorase 30uM inactive
Cc1ccc(Cl)cc1Nc1nc(N2CCOCC2)nc(N2CCOCC2)n1	none
Cc1ccc(Cc2c(-c3ccc(Cl)cc3)nc3ccc(Br)cn23)cc1	PfG6PD inh 66.9 (no result: Beta2AR agonist) | PfGluPho conf inactive
O=C(CC1C(=O)NCCN1Cc1cccc(F)c1F)NCCCC1CCCC1 (centres undefined)	none
Nc1ccc2nc(-c3ccccc3)c(-c3ccccc3)nc2c1	PfG6PD inh 79 | PfGluPho conf inactive
CCn1cc(/C=N/NC(=O)c2ccc(C#N)cc2F)c2ccccc21	PfG6PD inh 107 | PfGluPho conf 89 | Diaph ctr 10uM 81 | Diaphorase 30uM 64
Cc1cc(C)cc(NC(=O)CSCc2nc3c(nnn3Cc3ccc(F)cc3)c(=O)[nH]2)c1	none
CN(C)c1ccc(C(=S)N2CCN(c3ccc([N+](=O)[O-])cc3)CC2)cc1	PfG6PD inh 60 | PfGluPho conf inactive
O=C(Nc1cc(S(=O)(=O)N2CCOCC2)ccc1N1CCCCC1)c1cc(-c2ccccn2)nc2ccccc12	PfG6PD inh 71 | PfGluPho conf inactive
CCc1c(C(=O)Nc2ccccc2)c(C)[nH]c(=S)c1C#N	PfG6PD inh 59 | PfGluPho conf 54 | Diaph ctr 10uM inactive | Diaphorase 30uM inactive
CC(Oc1ccc(Cl)cc1)C(=O)N(C)CC(=O)Nc1ccc(N2CCOCC2)cc1 (centres undefined)	none
COc1ccc(C(CNC(=O)c2cccc(S(=O)(=O)N3CCOCC3)c2)N2CCCC2)cc1 (centres undefined)	none
COc1ccc(NC(=O)CCNS(=O)(=O)c2ccc(Cl)c([N+](=O)[O-])c2)cc1S(N)(=O)=O	none
Cc1ccccc1OCC(=O)N/N=C/c1cc2ccccc2nc1Cl	none
COc1ccc(C(=O)NC(=S)NCc2ccco2)cc1	none
CCCCNC(=O)CSc1nc2ccccc2n1S(=O)(=O)c1ccc(Br)cc1	none
CCCN(Cc1cc2ccc(C)cc2[nH]c1=O)C(=O)c1ccccn1	PfG6PD inh 96 | PfGluPho conf 69 | Diaph ctr 10uM 50 | Diaphorase 30uM 50
CC(NS(=O)(=O)c1cccc(C(=O)NCc2ccncc2)c1)c1ccccc1 (centres undefined)	none
Cc1csc(NC(=O)c2cc3c(s2)CCCCC3)n1	PfG6PD inh 76.6 | PfGluPho conf inactive
N#Cc1ccc(Oc2cccc3cccnc23)c([N+](=O)[O-])c1	PfG6PD inh 101.8 | PfGluPho conf 70.5 | Diaph ctr 10uM 63.5 | Diaphorase 30uM inactive
Cc1cccc(CN2CCc3c([nH]c4ccccc34)C2)c1	none
Cc1cc(C(=O)O)ccc1-n1c(C)cc(C=C2C(=O)c3ccccc3C2=O)c1C	PfG6PD inh 80 | PfGluPho conf 47 | Diaph ctr 10uM 60 | Diaphorase 30uM inactive
COc1cc(OC)c2c(-c3cccc(-c4ccc(F)c(Cl)c4)c3)cc(=O)oc2c1	none

From PubChem BioAssay
